Results reported in ChEMBL document CHEMBL2380295, “Structure-activity studies on the side chain of a simplified analog of aplysiatoxin (aplog-1) with anti-proliferative activity” (Bioorg Med Chem, 2013).

Experiments:
[1] = target: Protein kinase C delta type (Homo sapiens, UniProt Q05655); assay: Inhibition of [3H]PDBu binding to PKCdelta-C1A domain peptide (unknown origin)
In short: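 Competitive [3H]PDBu binding used 14 or 40 nM PKCδ C1 peptide and 20 nM [3H]PDBu (19.6 Ci/mmol), in 50 mM Tris-maleate (pH 7.4 at 4 °C) with 50 µg/mL phosphatidylserine, 3 mg/mL bovine γ-globulin and varied inhibitor concentrations. IC50 was taken as 50% inhibition of specific binding. Ki was derived by the Sharkey–Blumberg method.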

[2] = system: SNB-75; assay: Growth inhibition of human SNB75 cells after 48 hrs by sulforhodamine B assay; format: functional; details: SNB-75, 48 h
In short: (§1)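 Yamori 39-line human cancer panel, NCI method with modifications. Cells plated in RPMI 1640 plus 5% FBS, attached overnight, then exposed 48 h to compound at 10^-8, 10^-7, 10^-6, 10^-5 and 10^-4 M. Sulforhodamine B staining read at 525 nm; % growth = 100[(T−T0)/(C−T0)] from duplicate-point averages, with T0 the time-zero absorbance. GI50 is the concentration giving 50.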

[3] = Growth inhibition of human HBC5 cells after 48 hrs by sulforhodamine B assay; format: functional; details: HBC5, 48 h; in short: as §1
[4] = system: DMS-273; assay: Growth inhibition of human DMS273 cells after 48 hrs by sulforhodamine B assay; format: functional; details: DMS-273, 48 h; in short: as §1
[5] = system: NCI-H460; assay: Growth inhibition of human NCI-H460 cells after 48 hrs by sulforhodamine B assay; format: functional; details: NCI-H460, 48 h; in short: as §1
[6] = Octanol-water partition coefficient, log P of the compound by HPLC analysis; format: physicochemical
In short: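 log P was estimated from HPLC retention, with column dead time measured using unretained formamide.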

Protein kinase C delta type, sequence (Q05655 whole entry, the tested form may be a part): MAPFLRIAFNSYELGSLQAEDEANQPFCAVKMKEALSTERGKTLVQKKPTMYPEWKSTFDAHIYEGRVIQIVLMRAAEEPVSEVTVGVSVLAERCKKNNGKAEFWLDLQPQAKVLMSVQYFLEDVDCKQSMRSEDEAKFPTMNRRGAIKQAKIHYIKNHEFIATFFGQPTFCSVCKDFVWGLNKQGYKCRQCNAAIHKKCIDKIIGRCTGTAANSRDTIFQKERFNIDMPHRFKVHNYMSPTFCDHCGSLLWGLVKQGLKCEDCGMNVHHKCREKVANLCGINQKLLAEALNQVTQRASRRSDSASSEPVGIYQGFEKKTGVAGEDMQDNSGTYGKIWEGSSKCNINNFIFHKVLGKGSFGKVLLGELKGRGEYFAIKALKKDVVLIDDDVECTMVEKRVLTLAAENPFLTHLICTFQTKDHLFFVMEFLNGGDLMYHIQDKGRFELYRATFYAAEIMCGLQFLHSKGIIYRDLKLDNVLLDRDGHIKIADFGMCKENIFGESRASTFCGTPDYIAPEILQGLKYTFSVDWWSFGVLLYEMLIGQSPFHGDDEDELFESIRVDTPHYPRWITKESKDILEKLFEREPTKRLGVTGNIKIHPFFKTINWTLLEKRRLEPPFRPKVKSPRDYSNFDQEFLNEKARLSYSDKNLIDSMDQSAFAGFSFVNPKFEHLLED

SMILES | Ki [1] | logP [6] | also measured
C[C@H]1[C@@H]2C[C@@]3(O[C@H](CCC3(C)C)CC(=O)O[C@@H](CO)CC(=O)O2)O[C@@H]1CCCCc1cccc(O)c1 | 0.022 µM | – | –
CC1(C)CC[C@@H]2CC(=O)O[C@@H](CO)CC(=O)O[C@@H]3C[C@@H](CCCCc4cccc(O)c4)O[C@@]1(C3)O2 | – | – | GI50 [2]: 15.8 µM; GI50 [3]: 17.4 µM; GI50 [4]: 12.6 µM; GI50 [5]: 2.51 µM
CO[C@@H](CC[C@H](C)[C@H]1O[C@@]23C[C@H](OC(=O)C[C@H]([C@@H](C)O)OC(=O)C[C@](O)(O2)[C@H](C)CC3(C)C)[C@@H]1C)c1cccc(O)c1 [DEBROMOAPLYSIATOXIN] | 0.0097 µM | – | –
CO[C@@H](CC[C@H](C)[C@H]1O[C@@]23C[C@H](OC(=O)C[C@H]([C@@H](C)O)OC(=O)C[C@](O)(O2)[C@H](C)CC3(C)C)[C@@H]1C)c1cc(O)ccc1Br [APLYSIATOXIN] | – | 5.4 | –
CC1(C)CC[C@@H]2CC(=O)O[C@@H](CO)CC(=O)O[C@@H]3C[C@@H](CCCCc4ccccc4)O[C@@]1(C3)O2 | – | 4.8 | –
